# Assay results reported in ChEMBL document CHEMBL4229356, “Synthesis and antikinetoplastid evaluation of bis(benzyl)spermidine derivatives” (Eur J Med Chem, 2018).
# Activity calls are given as the source filed them. The rule behind the calls is not given here.
# How the values were obtained:
# [1] = system: Trypanosoma brucei brucei; assay: Antitrypanosomal activity against Trypanosoma brucei brucei CMP infected in Swiss mouse assessed as change in mean survival time at 10 mg/kg, ip administered as single dose measured up to 30 days; assay type: functional
# Outline: (§1)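 Swiss mice infected ip with 10,000 T. b. brucei CMP trypanosomes, randomly grouped (six per batch), then given one ip dose of 100 or 10 mg/kg; controls received pentamidine, melarsamine or excipient. Parasitemia followed at days 2, 3, 4 and 30; deaths recorded by day post-treatment; efficacy as mean survival time minus that of excipient-treated controls (days ± SD).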
# [2] = Stability in human liver S9 fraction at 0.1 to 1 mM up to 12 hrs in absence of NADPH; assay type: ADME, subcellular; conditions: s9, 12 h, 1000 µM
# Outline: (§2)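 Pooled human liver S9 was diluted 20-fold in PBS (1 mg/ml protein). Compound solutions of 100 μM and 1 mM were incubated 0 and 12 h at 37 °C, with or without 1 mM NADPH.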
# [3] = system: Mus musculus; assay: Toxicity in Swiss mouse assessed as death at 100 mg/kg, ip administered as single dose measured up to 30 days; assay type: organism-based; conditions: in vivo, 720 h; outline: as §1
# [4] = system: Trypanosoma brucei brucei; assay: Antitrypanosomal activity against Trypanosoma brucei brucei CMP infected in Swiss mouse assessed as change in mean survival time at 100 mg/kg, ip administered as single dose measured up to 30 days; assay type: functional; outline: as §1
# [5] = Stability in human liver S9 fraction at 0.1 to 1 mM up to 12 hrs in presence of NADPH; assay type: ADME, subcellular; conditions: s9, 12 h, 1000 µM; outline: as §2
# [6] = Stability in human plasma by HPLC analysis; assay type: ADME, cell-free; conditions: read-out: Stability
# Outline: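 Human plasma was diluted 10-fold in PBS and incubated with 1 mM compound solutions for 0, 2 and 12 h at 37 °C. Samples were quenched with ice-cold acetonitrile, centrifuged, filtered and analysed by C18 reversed-phase HPLC at 25 °C.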
# [7] = system: Trypanosoma brucei gambiense; assay: Trypanocidal activity against Trypanosoma brucei gambiense FeoITMAP/1893 after 72 hrs by resazurin dye based assay; assay type: functional, organism-based; conditions: FeoITMAP/1893, 72 h
# Outline: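 T. b. gambiense Feo was grown in supplemented IMDM with 10% FBS. Cells at 4.10⁴/mL were exposed 72 h at 37 °C, 5% CO2 in the dark to two-fold dilutions. Resazurin (450 µM solution) was added for 6 h and read at OD570/OD600. Result given as IC50; pentamidine was the reference.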
# [8] = system: Leishmania donovani; assay: Antiparasitic activity against Leishmania donovani LV9 axenic intramacrophage amastigotes infected in mouse RAW264.7 cells incubated for 48 hrs by Sybr Green 1 dye based fluorescence assay; assay type: functional, organism-based; conditions: LV9, RAW264.7, 48 h
# Outline: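 RAW 264.7 cells at 2.10⁴/well were infected 24 h with axenic amastigotes at a 16:1 parasite to macrophage ratio, then extracellular parasites were removed. Cells were treated 48 h with two-fold dilutions from 100 µM. They were then lysed (freeze-thaw, proteinase K, 55 °C overnight) and total DNA read by SYBR Green I fluorescence against untreated infected cells. Result given as IC50.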
# [9] = system: Mus musculus; assay: Toxicity in Swiss mouse assessed as death at 10 mg/kg, ip administered as single dose measured up to 30 days; assay type: organism-based; conditions: in vivo, 720 h; outline: as §1
# [10] = system: Leishmania donovani; assay: Antileishmanial activity against Leishmania donovani infected in Balb/c mouse at 2 mg/kg/day, ip for 5 consecutive days; assay type: functional, organism-based
# Outline: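 Balb/c mice infected with L. donovani; 2 mg/kg/day given intraperitoneally on five consecutive days, total 10 mg/kg.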
# [11] = Selectivity index, ratio of CC50 for mouse RAW264.7 cells to IC50 for Trypanosoma brucei gambiense FeoITMAP/1893; assay type: toxicity; conditions: read-out: Ratio CC50/IC50
# [12] = Cytotoxicity against mouse RAW264.7 cells assessed as reduction in cell viability after 48 hrs by resazurin assay; assay type: cell-based
# Outline: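 RAW 264.7 macrophages at 2.10⁴/well were preincubated 24 h, then exposed 48 h at 37 °C, 5% CO2 to two-fold dilutions in DMEM. Resazurin was added for 4 h in the dark and read at OD570/OD600. Result given as CC50.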
# [13] = system: Leishmania donovani; assay: Antiparasitic activity against Leishmania donovani LV9 axenic amastigotes incubated for 72 hrs by resazurin dye based assay; assay type: functional, organism-based; conditions: LV9, 72 h
# Outline: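 LV9 axenic amastigotes were derived from promastigotes in M-199 at pH 5.5, 37 °C, 5% CO2, and used in log phase. Cells at 10⁶/mL were exposed 72 h to two-fold dilutions from 100 to 0.02 μM. Resazurin was then added for 24 h in the dark and read at OD570/OD600. IC50 is relative to excipient-only controls; miltefosine was the reference.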
smiles,measurement,setting,value
NC1CCC(NCCCN(Cc2ccc(F)cc2)Cc2ccc(F)cc2)CC1 (stereo not drawn),Survival,[1],0 days
same,Stability,[2],Stable
same,Activity,[3],Toxic
same,Survival,[4],-2.3 days
same,Stability,[5],Stable
same,half-life,[6],> 720 min
same,IC50,[7],400 nM
same,IC50,[8],12.4 µM
same,Activity,[9],Non-Toxic
same,Activity,[10],inactive
same,selectivity ratio,[11],11
same,CC50 at 48 h,[12],4.4 µM
same,IC50,[13],44.4 µM
